AI-2 QS mod = Vibrio harveyi AI-2 quorum sensing modulators, primary screen, JMH597 strain, luminescence/OD600 ratio; Vibrio harveyi JMH597 AI-2 luminescence/OD600 ratio, 9 h; active compounds read low; strain lacks LuxN and CqsS sensors; 0 = neutral-control median; activity change, % at 7.5 µM; 300,000 tested, 0.4% active; AID 2094, 2009; in the data active means activity change below about -75%, passing the limit was not always enough;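 further: luminescence divided by OD600 gain over 9 h not by final OD600 alone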
Tb MetRS inh = T. brucei MetRS inhibitors, primary screen, biochemical, luminescence. methionyl-tRNA synthetase (Trypanosoma brucei brucei). purified T. brucei MetRS, ATP depletion, Kinase-Glo luminescence. inhibition, % at 11.9 µM. 360,000 tested, 0.4% active. AID 624268, 2012;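 active means inhibition above a per-plate cutoff of the control wells' mean inhibition plus 3 SD, cut at about 5.5% in these data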
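Test system – parasite MetRS enzyme · Reagent – substrates ATP, L-methionine and bulk Escherichia coli tRNA · Doses – 11.9 µM compound single dose, 0.9% DMSO · Times – 15 min enzyme-compound preincubation, 2 h reaction, 10 min detection, 25 °C · Signal – Kinase-Glo luminescence, ATP depletion format · Controls – DMSO-only wells as low control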
MsrA inhibitor = bovine MsrA enzyme inhibitors, primary screen, biochemical, absorbance, HTS; purified bovine MsrA, absorbance read-out; inhibition, % at 15.5 µM; 360,000 tested, 0.75% active; AID 651718, 2012
MsrA act = bovine MsrA enzyme activators, primary screen, biochemical, absorbance, HTS | purified bovine MsrA, absorbance read-out | activation, % at 10.6 µM | 360,000 tested, 0.3% active; in the data active means activation above about 7.5%
HTR2A ag = mouse Htr2a agonists via beta-arrestin recruitment, primary screen, cell-based, luminescence; activation, % at 7.6 µM; 5-hydroxytryptamine receptor 2A (Mus musculus), P35363; CHO-K1 mHTR2A beta-arrestin complementation; percent of 30 µM serotonin response; 360,000 tested, 0.66% active;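 active means activation above a run cutoff, the mean activation of all tested compounds plus 3 SD, cut at about 14% in these data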
Target sequence (P35363 whole entry, looked up): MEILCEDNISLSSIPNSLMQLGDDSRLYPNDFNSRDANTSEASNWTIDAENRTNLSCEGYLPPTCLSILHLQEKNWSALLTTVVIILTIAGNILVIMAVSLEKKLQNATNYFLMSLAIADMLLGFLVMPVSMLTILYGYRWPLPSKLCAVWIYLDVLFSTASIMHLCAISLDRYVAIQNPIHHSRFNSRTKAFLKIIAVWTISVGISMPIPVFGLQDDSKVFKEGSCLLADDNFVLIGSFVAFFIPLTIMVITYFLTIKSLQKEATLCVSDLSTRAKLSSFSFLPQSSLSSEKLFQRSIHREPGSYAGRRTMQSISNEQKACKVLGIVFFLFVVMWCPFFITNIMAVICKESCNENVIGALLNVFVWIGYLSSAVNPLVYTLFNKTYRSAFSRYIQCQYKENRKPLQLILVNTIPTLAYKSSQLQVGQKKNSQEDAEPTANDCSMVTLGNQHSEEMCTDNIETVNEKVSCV
AHR act = AHR activators, primary screen, cell-based, luminescence, luciferase reporter, human. 320,000 tested, 2.5% active. AID 2796, 2010. activation, % at 5 µM. Aryl hydrocarbon receptor (Homo sapiens), P35869. AHR-responsive luciferase reporter cells; in the data active means activation above about 47%
MsrA conf = bovine MsrA inhibitors, retest, confirmation, biochemical, absorbance, HTS; purified bovine MsrA, absorbance read-out; shares compounds with MsrA inhibitor; 2,300 tested, 41% active; inhibition, % at 15.5 µM;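 further: coupled to thioredoxin reductase with NADPH and selenocystamine and DMSO as substrate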
Large screens that a line does not name were inactive (follow-up assays come after a bar, where shown). Most compounds without a hit are left out; they make up all but 4.4% or so of the library. Unless noted, no stated cut-off is given here; in the data, active means inhibition above about 4.5%; inactive means the rest.

CCSc1nnc(NC(=O)c2cccs2)s1	MsrA inhibitor 5.2 | MsrA conf inactive
CCCCNC(=O)C1(C)CCCCN1Cc1ccc(-c2ccccc2)cc1 (centres undefined)	none (no result: AI-2 QS mod, AHR act)
N#Cc1ccc(C(=O)NC2CCCCCCC2)cc1	none
COc1ccc(C2CC(=O)C(c3cccc(F)c3)=CN2Cc2ccccc2)cc1 (centres undefined)	none (no result: AI-2 QS mod, Tb MetRS inh, MsrA act, HTR2A ag, AHR act)
Cn1c(C(C#N)C(=O)c2ccco2)nc2ccccc21 (centres undefined)	MsrA inhibitor 5.1, AHR act 77 | MsrA conf 5.5
Fc1ccc(-c2nc3ccc(Br)cn3c2Cc2cccc(F)c2)cc1	none (no result: AI-2 QS mod, AHR act)
COc1cc(/C=N/NC(=O)C(Cc2c[nH]c3ccccc23)NC(=O)OCc2ccccc2)cc([N+](=O)[O-])c1O (centres undefined)	MsrA inhibitor 5.8 | MsrA conf 5.2
Cc1ccc(-n2ncc3ccccc3c2=O)cc1Cl	none
Cc1ccc(/C=N/NC(=O)c2ccncc2)o1	MsrA inhibitor 5.7 | MsrA conf 4.6
CCn1c(CNc2ccc(Cl)cc2)nnc1SCc1ccccc1	none
Cc1[nH]c2ccccc2c1/C=N/NC(=O)c1ccccc1	MsrA inhibitor 6.2, AHR act 68 | MsrA conf inactive
CCNc1nc(NCC)nc(N/N=C/c2ccc(N(C)C)cc2)n1	MsrA inhibitor 6.5 | MsrA conf 4.9
Cc1occc1-c1nnc(-c2cc([N+](=O)[O-])cc([N+](=O)[O-])c2)o1	MsrA inhibitor 7.7 | MsrA conf inactive
Cc1ccn2c(=O)c(NC(=O)COc3ccccc3)c(C)nc2c1	MsrA inhibitor 4.9 | MsrA conf inactive
COc1cccc(C2C(C(=O)c3ccco3)=C(O)C(=O)N2CCCN2CCOCC2)c1OC (centres undefined)	MsrA inhibitor 4.7 (no result: AI-2 QS mod, AHR act) | MsrA conf inactive
O=C(CCCN1C(=O)S/C(=C\c2ccccc2)C1=O)NNC(=O)c1ccccc1O	MsrA inhibitor 4.7 | MsrA conf inactive
Nc1cccc(-c2nc3ccccc3[nH]2)c1	none
CCC(=O)Nc1cc(-c2nn3c(C)nnc3s2)ccc1C	none
COc1ccc(-c2cn(-c3ccccc3)c(=S)[nH]2)cc1OC	none
COc1ccc(C2(SCC(N)C(=O)O)c3ccccc3-c3ccccc32)cc1 (centres undefined)	none (no result: AI-2 QS mod, AHR act)
NC(=O)c1cc2cc(Br)ccc2o/c1=N/NC(=O)c1cccc(F)c1	none (no result: AHR act)
CS(=O)(=O)Nc1cccc(C(=O)OCCCOc2ccc(F)cc2)c1	none
CC(=O)c1ccc(N2CCN(S(=O)(=O)c3c(C(=O)N4CCCC4)c(C)n(C)c3C)CC2)cc1	MsrA inhibitor 5.1 | MsrA conf inactive
O=C(Nc1ccc(Nc2ccccc2)cc1)c1ccc(Cl)cc1	none
Cc1ccc(C)c(OCC(=O)N/N=C\c2cccn2C)c1	MsrA inhibitor 5.1 | MsrA conf inactive
Oc1ccc(/C=N\Nc2nncc(-c3ccccc3)n2)cc1	MsrA inhibitor 5.8 | MsrA conf inactive
Cc1ccc(CNC(=O)C(=O)NCC2CCCN2S(=O)(=O)c2cccs2)cc1 (centres undefined)	none
CC(c1nccs1)N(C)c1nc2nonc2nc1N(C)C (centres undefined)	MsrA inhibitor 4.9 | MsrA conf inactive
COc1cc(OC)c(OC)cc1/C=N/NC(=S)NCC1CCCO1 (centres undefined)	MsrA inhibitor 5.9 | MsrA conf 4.9
Clc1ccc(OCc2nc(-c3ccncc3)no2)c(Cl)c1	none
CNC(=O)C[C@H]1C(=O)N(c2ccc(Br)cc2)C[C@@H]1CSC	MsrA inhibitor 5.6 (no result: AI-2 QS mod, AHR act) | MsrA conf inactive
CC(C)CC(N)c1csc(Nc2ncccn2)n1 (centres undefined)	none (no result: AI-2 QS mod, AHR act)
O=C(N/N=C/c1ccncc1)c1ccc(COc2cccc3cccnc23)cc1	none
COCCN1Cc2cc(C(=O)OC)c3c(c2C1=O)c1cc(F)ccc1n3S(=O)(=O)c1cccc(C)c1	none (no result: AI-2 QS mod, Tb MetRS inh, MsrA act, HTR2A ag, AHR act)
O=c1c2ccccc2nnn1CSc1nc2ccccc2[nH]1	none
O=C(O)c1ccc(NC2=C(n3nnc4ccccc43)C(=O)c3ccccc3C2=O)cc1	MsrA inhibitor 58 | MsrA conf 53
O=C(N[C@H](Cc1ccccc1)C(=O)NCc1ccccn1)[C@H]1O[C@@H](n2ccc(=O)[nH]c2=O)[C@H](O)[C@@H]1O	none (no result: AI-2 QS mod, Tb MetRS inh, MsrA act, HTR2A ag, AHR act)
CS(=O)(=O)c1ccc(Cl)c(NC(=O)CSc2nnc(-c3cccs3)n2N)c1	none (no result: AI-2 QS mod)
N/C(=N/OC(=O)c1cccc([N+](=O)[O-])c1)c1cccc([N+](=O)[O-])c1	none
O=C(O)c1ccc(/C=N/Nc2ccc(F)cc2F)cc1	MsrA inhibitor 5.6 | MsrA conf inactive
Cc1nn(CCC(N)=S)c2nc(-c3cccs3)cc(C(F)(F)F)c12	MsrA inhibitor 4.8 | MsrA conf inactive
COc1ccc(/C=N/NC(=O)c2ccc(COc3cccc4cccnc34)cc2)cc1OC	MsrA inhibitor 4.9 | MsrA conf inactive
CCc1nc2c(OCc3ccc(OC)cc3)cccn2c1N(C)C(=O)c1ccco1	none (no result: AI-2 QS mod, AHR act)
COc1cc(/C=N\NC(=O)c2c(C)nc3cc(C)ccn23)ccc1O	MsrA inhibitor 7.1 | MsrA conf 6.4
CC(C)Cn1cnc2c(Sc3c([N+](=O)[O-])ncn3C)nc(N)nc21	MsrA inhibitor 7.7 (no result: AI-2 QS mod, AHR act) | MsrA conf inactive
CCCS(=O)(=O)c1c(S(=O)(=O)CCC)c2c(N)cccn2c1C(=O)OC	MsrA inhibitor 5.2 | MsrA conf inactive
Cc1cc(=O)[nH]c(N/N=C/c2ccc(N(C)C)cc2)n1	MsrA inhibitor 7.6 | MsrA conf 6.2
N#C/C(=C\Nc1ccccc1O)c1nc2ccccc2o1	MsrA inhibitor 9.7 | MsrA conf 7.7
O=C(CSc1ccccn1)N/N=C/C=C/c1ccccc1	MsrA inhibitor 4.9 | MsrA conf inactive
Cc1ccc(N2C(=O)c3ccccc3C2C(=O)c2ccc(O)cc2O)cc1 (centres undefined)	MsrA inhibitor 6.2, AHR act 59 | MsrA conf 6.0

High-throughput results as filed in PubChem.
